Values after ≈ are worked out from the molar mass of the structure shown.
Experiments:
Type in all cases: functional
Enterococcus faecium [1] = assay: Antimicrobial activity against vancomycin-resistant Enterococcus faecium 379 NC12204 after 18 hrs by broth dilution method; conditions: Enterococcus faecium, 379, 18 h
Method in brief: (§1)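 MIC by broth dilution following NCCLS recommendations, Mueller-Hinton II medium; inoculum 5 × 10^5 cfu/mL; antibiotic range 128-0.0625 µg/mL; microtiter plates incubated 18 h at 35 °C in ambient air; MIC read after incubation.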

Candida albicans = assay: Antimicrobial activity against Candida albicans 54 CA300 after 18 hrs by broth dilution method; conditions: Candida albicans, 54, 18 h
Method in brief: (§2)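 MIC by broth dilution per NCCLS recommendations in Mueller-Hinton II medium. Inoculum 5 × 10^5 cfu/mL, antibiotic concentrations 128-0.0625 µg/mL. Microtiter plates incubated 18 h at 35 °C in ambient air. MIC read at end of incubation.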

Escherichia coli [2] = assay: Antimicrobial activity against Escherichia coli 442 GC4559 after 18 hrs by broth dilution method; conditions: Escherichia coli, 442, 18 h; method in brief: as §2
Enterococcus faecium [3] = assay: Antimicrobial activity against Enterococcus faecium 436 ID3151 after 18 hrs by broth dilution method; conditions: Enterococcus faecium, 436, 18 h; method in brief: as §2
Staphylococcus aureus [4] = assay: Antimicrobial activity against Staphylococcus aureus 375 ATCC 3538p after 18 hrs by broth dilution method; conditions: Staphylococcus aureus, 375, 18 h; method in brief: as §2
Staphylococcus aureus [5] = assay: Antimicrobial activity against methicillin-resistant Staphylococcus aureus 310 SSC8224 after 18 hrs by broth dilution method; conditions: Staphylococcus aureus, 310, 18 h; method in brief: as §1
Escherichia coli [6] = assay: Antimicrobial activity against Escherichia coli 389 GC4560 expressing imp after 18 hrs by broth dilution method; conditions: Escherichia coli, 389, 18 h; method in brief: as §2

Structure (SMILES) | MIC (Enterococcus faecium [1]) | MIC (Candida albicans) | MIC (Escherichia coli [2]) | MIC (Enterococcus faecium [3]) | MIC (Staphylococcus aureus [4]) | MIC (Staphylococcus aureus [5]) | MIC (Escherichia coli [6])
CC(C)=CCC/C(C)=C/CC/C(C)=C/CN1C(=O)c2cc(F)cc(O)c2Nc2c(O)cc(O)cc21 | 16 µg/mL (≈ 33.3 µM) | > 128 µg/mL | > 128 µg/mL | 32 µg/mL (≈ 66.6 µM) | 16 µg/mL (≈ 33.3 µM) | 8 µg/mL (≈ 16.6 µM) | > 128 µg/mL
CC(C)=CCC/C(C)=C/CC/C(C)=C/CN1C(=O)c2ccc(F)c(O)c2Nc2c(O)cc(O)cc21 | 32 µg/mL (≈ 66.6 µM) | > 128 µg/mL | > 128 µg/mL | 32 µg/mL (≈ 66.6 µM) | 32 µg/mL (≈ 66.6 µM) | 16 µg/mL (≈ 33.3 µM) | > 128 µg/mL
CC(C)=CCC/C(C)=C/CC/C(C)=C/CN1C(=O)c2cccc(O)c2Nc2c(O)cc(O)cc21 [DIAZEPINOMICIN] | 32 µg/mL (≈ 69.2 µM) | > 128 µg/mL | > 128 µg/mL | 64 µg/mL (≈ 138 µM) | 16 µg/mL (≈ 34.6 µM) | 8 µg/mL (≈ 17.3 µM) | > 128 µg/mL

From ChEMBL document CHEMBL1152322, “Evaluating indole-related derivatives as precursors in the directed biosynthesis of diazepinomicin analogues” (2009)
